From ChEMBL document CHEMBL1137643, “In vitro and in vivo activities of novel fluoroquinolones alone and in combination with clarithromycin against clinically isolated Mycobacterium avium complex strains in Japan” (2007)
≈ marks a conversion by molar mass, not a printed value.

How the values were obtained:
Assay type in all cases: functional
[1] = tested on: Mycobacterium intracellulare; assay: Antimycobacterial activity against Mycobacterium intracellular JATA52-01 infected C57BL/6J mouse assessed as spleen bacterial count at 100 mg/kg/day dosed through gavage route administered for 28 days post bacterial challenge measured 2 days after last dose
In short: (§1)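 Mice given 1.0 × 10^7 to 3.0 × 10^7 CFU in 100 μl via tail vein; daily gavage dosing began day 21 for 28 days; distilled-water controls. Sacrifice 48 h after last dose. Organ portions homogenized in 1 ml saline, diluted in 7H9, plated on 7H10; log10 CFU/organ, mean ± SEM, 5 mice/group. Experiment run twice; ANOVA with Fisher's PLSD.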

Mycobacterium avium [2] = assay: Antimycobacterial activity against Mycobacterium avium JATA51-01 infected C57BL/6J mouse assessed as spleen bacterial count at 100 mg/kg/day dosed through gavage route administered for 28 days post bacterial challenge measured 2 days after last dose
In short: (§2)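 Mice infected via tail vein with 1.0 × 10^7 to 3.0 × 10^7 CFU in 100 μl saline; daily oral gavage started day 21, for 28 days; distilled-water controls; sacrificed 48 h after last dose; lungs, liver, spleen homogenized in saline, serially diluted in 7H9, plated on 7H10 agar; log10 CFU/organ, mean ± SEM, 5 mice/group; ANOVA with Fisher's PLSD; experiment done twice.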

[3] = tested on: Mycobacterium avium complex sp.; assay: Antimycobacterial activity against Mycobacterium avium complex N084 infected C57BL/6J mouse assessed as spleen bacterial count at 100 mg/kg/day dosed through gavage route administered for 28 days post bacterial challenge measured 2 days after last dose; in short: as §1
[4] = tested on: Mycobacterium avium complex sp.; assay: Antimycobacterial activity against Mycobacterium avium complex N018 infected C57BL/6J mouse assessed as lung bacterial count at 100 mg/kg/day dosed through gavage route administered for 28 days post bacterial challenge measured 2 days after last dose; in short: as §1
[5] = tested on: Mycobacterium avium complex sp.; assay: Antimycobacterial activity against Mycobacterium avium complex N084 infected C57BL/6J mouse assessed as liver bacterial count at 100 mg/kg/day dosed through gavage route administered for 28 days post bacterial challenge measured 2 days after last dose; in short: as §1
[6] = tested on: Mycobacterium avium complex sp.; assay: Antimycobacterial activity against Mycobacterium avium complex N084 after 14 days by broth microdilution method; conditions: N084, 336 h
In short: (§3)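 Broth microdilution in Middlebrook 7H9 (OADC, Tween 80, glycerol); twofold dilutions giving final 0.125–128 μg/ml; inoculum 1.0 × 10^5 CFU/well; 14 days at 37°C. MIC = lowest concentration completely inhibiting growth. Triplicate tests. Inocula from 7H10 agar colonies (21 days) subcultured in 7H9 for 7 days at 37°C, stored at −80°C.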

[7] = tested on: Mycobacterium avium complex sp.; assay: Antimycobacterial activity against Mycobacterium avium complex N018 infected C57BL/6J mouse assessed as liver bacterial count at 100 mg/kg/day dosed through gavage route administered for 28 days post bacterial challenge measured 2 days after last dose; in short: as §1
[8] = tested on: Mycobacterium intracellulare; assay: Antimycobacterial activity against Mycobacterium intracellular JATA52-01 infected C57BL/6J mouse assessed as liver bacterial count at 100 mg/kg/day dosed through gavage route administered for 28 days post bacterial challenge measured 2 days after last dose; in short: as §1
Mycobacterium avium [9] = assay: Antimycobacterial activity against Mycobacterium avium JATA51-01 infected C57BL/6J mouse assessed as lung bacterial count at 100 mg/kg/day dosed through gavage route administered for 28 days post bacterial challenge measured 2 days after last dose; in short: as §2
[10] = tested on: Mycobacterium avium complex sp.; assay: Antimycobacterial activity against Mycobacterium avium complex N016 after 14 days by broth microdilution method; conditions: N016, 336 h; in short: as §3
[11] = tested on: Mycobacterium avium complex sp.; assay: Antimycobacterial activity against Mycobacterium avium complex N016 infected C57BL/6J mouse assessed as lung bacterial count at 100 mg/kg/day dosed through gavage route administered for 28 days post bacterial challenge measured 2 days after last dose; in short: as §1
[12] = tested on: Mycobacterium avium complex sp.; assay: Antimycobacterial activity against Mycobacterium avium complex N018 infected C57BL/6J mouse assessed as spleen bacterial count at 100 mg/kg/day dosed through gavage route administered for 28 days post bacterial challenge measured 2 days after last dose; in short: as §1
[13] = tested on: Mycobacterium avium complex sp.; assay: Antimycobacterial activity against Mycobacterium avium complex N016 infected C57BL/6J mouse assessed as spleen bacterial count at 100 mg/kg/day dosed through gavage route administered for 28 days post bacterial challenge measured 2 days after last dose; in short: as §1
[14] = tested on: Mycobacterium intracellulare; assay: Antimycobacterial activity against Mycobacterium intracellular JATA52-01 after 14 days by broth microdilution method; conditions: JATA52-01, 336 h; in short: as §3
[15] = tested on: Mycobacterium avium complex sp.; assay: Antimycobacterial activity against Mycobacterium avium complex N084 infected C57BL/6J mouse assessed as lung bacterial count at 100 mg/kg/day dosed through gavage route administered for 28 days post bacterial challenge measured 2 days after last dose; in short: as §1
[16] = tested on: Mycobacterium avium complex sp.; assay: Antimycobacterial activity against Mycobacterium avium complex after 14 days by broth microdilution method; conditions: 336 h; in short: as §3
Mycobacterium avium [17] = assay: Antimycobacterial activity against Mycobacterium avium JATA51-01 infected C57BL/6J mouse assessed as liver bacterial count at 100 mg/kg/day dosed through gavage route administered for 28 days post bacterial challenge measured 2 days after last dose; in short: as §2
[18] = tested on: Mycobacterium avium complex sp.; assay: Antimycobacterial activity against Mycobacterium avium complex N016 infected C57BL/6J mouse assessed as liver bacterial count at 100 mg/kg/day dosed through gavage route administered for 28 days post bacterial challenge measured 2 days after last dose; in short: as §1
Mycobacterium avium [19] = assay: Antimycobacterial activity against Mycobacterium avium JATA51-01 after 14 days by broth microdilution method; conditions: JATA51-01, 336 h
In short: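 Broth microdilution in 7H9 (10% OADC, 0.05% Tween 80, 0.2% glycerol); twofold drug dilutions, final 0.125–128 μg/ml; inoculum 1.0 × 10^5 CFU/well from 7-day 37°C subculture of 21-day 7H10 colonies; 14 days at 37°C; MIC = lowest concentration with complete growth inhibition; triplicate.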

[20] = tested on: Mycobacterium intracellulare; assay: Antimycobacterial activity against Mycobacterium intracellular JATA52-01 infected C57BL/6J mouse assessed as lung bacterial count at 100 mg/kg/day dosed through gavage route administered for 28 days post bacterial challenge measured 2 days after last dose; in short: as §1
[21] = tested on: Mycobacterium avium complex sp.; assay: Antimycobacterial activity against Mycobacterium avium complex N018 after 14 days by broth microdilution method; conditions: N018, 336 h; in short: as §3
[22] = tested on: Mycobacterium intracellulare; assay: Antimycobacterial activity against Mycobacterium intracellular JATA52-01 infected C57BL/6J mouse assessed as lung bacterial count at 200 mg/kg/day dosed through gavage route administered for 28 days post bacterial challenge measured 2 days after last dose; in short: as §1
[23] = tested on: Mycobacterium intracellulare; assay: Antimycobacterial activity against Mycobacterium intracellular JATA52-01 infected C57BL/6J mouse assessed as liver bacterial count at 200 mg/kg/day dosed through gavage route administered for 28 days post bacterial challenge measured 2 days after last dose; in short: as §1
Mycobacterium avium [24] = assay: Antimycobacterial activity against Mycobacterium avium JATA51-01 infected C57BL/6J mouse assessed as liver bacterial count at 200 mg/kg/day dosed through gavage route administered for 28 days post bacterial challenge measured 2 days after last dose; in short: as §2
[25] = tested on: Mycobacterium avium complex sp.; assay: Antimycobacterial activity against Mycobacterium avium complex N084 infected C57BL/6J mouse assessed as lung bacterial count at 200 mg/kg/day dosed through gavage route administered for 28 days post bacterial challenge measured 2 days after last dose; in short: as §1
Mycobacterium avium [26] = assay: Antimycobacterial activity against Mycobacterium avium JATA51-01 infected C57BL/6J mouse assessed as lung bacterial count at 200 mg/kg/day dosed through gavage route administered for 28 days post bacterial challenge measured 2 days after last dose; in short: as §2
[27] = tested on: Mycobacterium avium complex sp.; assay: Antimycobacterial activity against Mycobacterium avium complex N018 infected C57BL/6J mouse assessed as spleen bacterial count at 200 mg/kg/day dosed through gavage route administered for 28 days post bacterial challenge measured 2 days after last dose; in short: as §1
[28] = tested on: Mycobacterium avium complex sp.; assay: Antimycobacterial activity against Mycobacterium avium complex N018 infected C57BL/6J mouse assessed as lung bacterial count at 200 mg/kg/day dosed through gavage route administered for 28 days post bacterial challenge measured 2 days after last dose; in short: as §1
[29] = tested on: Mycobacterium avium complex sp.; assay: Antimycobacterial activity against Mycobacterium avium complex N016 infected C57BL/6J mouse assessed as spleen bacterial count at 200 mg/kg/day dosed through gavage route administered for 28 days post bacterial challenge measured 2 days after last dose; in short: as §1
[30] = tested on: Mycobacterium avium complex sp.; assay: Antimycobacterial activity against Mycobacterium avium complex N016 infected C57BL/6J mouse assessed as liver bacterial count at 200 mg/kg/day dosed through gavage route administered for 28 days post bacterial challenge measured 2 days after last dose; in short: as §1
[31] = tested on: Mycobacterium avium complex sp.; assay: Antimycobacterial activity against Mycobacterium avium complex N016 infected C57BL/6J mouse assessed as lung bacterial count at 200 mg/kg/day dosed through gavage route administered for 28 days post bacterial challenge measured 2 days after last dose; in short: as §1
[32] = tested on: Mycobacterium avium complex sp.; assay: Antimycobacterial activity against Mycobacterium avium complex N084 infected C57BL/6J mouse assessed as liver bacterial count at 200 mg/kg/day dosed through gavage route administered for 28 days post bacterial challenge measured 2 days after last dose; in short: as §1
Mycobacterium avium [33] = assay: Antimycobacterial activity against Mycobacterium avium JATA51-01 infected C57BL/6J mouse assessed as spleen bacterial count at 200 mg/kg/day dosed through gavage route administered for 28 days post bacterial challenge measured 2 days after last dose; in short: as §2
[34] = tested on: Mycobacterium intracellulare; assay: Antimycobacterial activity against Mycobacterium intracellular JATA52-01 infected C57BL/6J mouse assessed as spleen bacterial count at 200 mg/kg/day dosed through gavage route administered for 28 days post bacterial challenge measured 2 days after last dose; in short: as §1
[35] = tested on: Mycobacterium avium complex sp.; assay: Antimycobacterial activity against Mycobacterium avium complex N018 infected C57BL/6J mouse assessed as liver bacterial count at 200 mg/kg/day dosed through gavage route administered for 28 days post bacterial challenge measured 2 days after last dose; in short: as §1
[36] = tested on: Mycobacterium avium complex sp.; assay: Antimycobacterial activity against Mycobacterium avium complex N084 infected C57BL/6J mouse assessed as spleen bacterial count at 200 mg/kg/day dosed through gavage route administered for 28 days post bacterial challenge measured 2 days after last dose; in short: as §1

For `COc1c(N2CCNC(C)C2)c(F)cc2c(=O)c(C(=O)O)cn(C3CC3)c12` (configuration not stated) [GATIFLOXACIN], the log10cfu [1] was 4.41, the log10cfu (Mycobacterium avium [2]) was 9.18 and the log10cfu [3] was 7.6. For the same molecule, the log10cfu [4] was 5.96, the log10cfu [5] was 8 and the MIC [6] was 1 µg/mL (≈ 2.66 µM). It also gave a log10cfu [7] of 7.21, a log10cfu [8] of 5.15 and a log10cfu (Mycobacterium avium [9]) of 8.9. For the same molecule, the MIC [10] was 0.5 µg/mL (≈ 1.33 µM), the log10cfu [11] was 5.48 and the log10cfu [12] was 6.75. It also gave a log10cfu [13] of 6.81, an MIC [14] of 1 µg/mL (≈ 2.66 µM) and a log10cfu [15] of 8.14. It also gave an MIC90 [16] of 4 µg/mL (≈ 10.7 µM), a log10cfu (Mycobacterium avium [17]) of 9.91 and a log10cfu [18] of 6.6. The MIC (Mycobacterium avium [19]) was 2 µg/mL (≈ 5.33 µM), the log10cfu [20] was 5.32 and the MIC [21] was 1 µg/mL (≈ 2.66 µM).

Molecule `CC[C@H]1OC(=O)[C@H](C)[C@@H](O[C@H]2C[C@@](C)(OC)[C@@H](O)[C@H](C)O2)[C@H](C)[C@@H](O[C@@H]2O[C@H](C)C[C@H](N(C)C)[C@H]2O)[C@](C)(OC)C[C@@H](C)C(=O)[C@H](C)[C@@H](O)[C@]1(C)O` [CLARITHROMYCIN] has a log10cfu [22] of 3.17, a log10cfu [23] of 3.2 and a log10cfu (Mycobacterium avium [24]) of 8.12. The log10cfu [25] was 5.28, the MIC [6] was 0.5 µg/mL (≈ 0.668 µM) and the log10cfu (Mycobacterium avium [26]) was 7.1. The log10cfu [27] was 4.06, the log10cfu [28] was 2.18 and the log10cfu [29] was 5.36. The MIC [10] was 2 µg/mL (≈ 2.67 µM), the MIC [14] was 0.5 µg/mL (≈ 0.668 µM) and the log10cfu [30] was 5.91. For the same molecule, the MIC90 [16] was 64 µg/mL (≈ 85.6 µM), the log10cfu [31] was 3.94 and the MIC (Mycobacterium avium [19]) was 2 µg/mL (≈ 2.67 µM). The log10cfu [32] was 4.58, the log10cfu (Mycobacterium avium [33]) was 7.1 and the MIC [21] was 0.5 µg/mL (≈ 0.668 µM). It also gave a log10cfu [34] of 3.16, a log10cfu [35] of 5.03 and a log10cfu [36] of 4.3.
